Reference: ChEMBL document CHEMBL4316617, “Inhibition of the FAD containing ER oxidoreductin 1 (Ero1) protein by EN-460 as a strategy for treatment of multiple myeloma” (Bioorg Med Chem, 2019)
Calls of active or inactive are those of the source. No cut-off for these calls is given here.

How the values were obtained:
U-266 [1] = experiment: Induction of endoplasmic reticulum stress in human U266 cells assessed as increase in ATF4 level measured after 2 to 8 hrs by Western blot analysis; format: functional, cell-based
How it was run: (§1)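 U266 cells treated with compound or DMSO for 2, 4 and 8 h. Lysates resolved on 8–10% SDS-PAGE and transferred to PVDF. Blocked in 5% milk/TBST, probed overnight at 4 °C for p-eIF2α, ATF4 and ATF6 (this antibody detects full-length ATF6 only), with β-actin as loading control. Chemiluminescent detection; n = 3.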

[2] = target: T1, Amine oxidase [flavin-containing] A (Homo sapiens, UniProt P21397); experiment: Inhibition of MAOA (unknown origin) using kynuramine as substrate
T1 sequence (P21397 whole entry): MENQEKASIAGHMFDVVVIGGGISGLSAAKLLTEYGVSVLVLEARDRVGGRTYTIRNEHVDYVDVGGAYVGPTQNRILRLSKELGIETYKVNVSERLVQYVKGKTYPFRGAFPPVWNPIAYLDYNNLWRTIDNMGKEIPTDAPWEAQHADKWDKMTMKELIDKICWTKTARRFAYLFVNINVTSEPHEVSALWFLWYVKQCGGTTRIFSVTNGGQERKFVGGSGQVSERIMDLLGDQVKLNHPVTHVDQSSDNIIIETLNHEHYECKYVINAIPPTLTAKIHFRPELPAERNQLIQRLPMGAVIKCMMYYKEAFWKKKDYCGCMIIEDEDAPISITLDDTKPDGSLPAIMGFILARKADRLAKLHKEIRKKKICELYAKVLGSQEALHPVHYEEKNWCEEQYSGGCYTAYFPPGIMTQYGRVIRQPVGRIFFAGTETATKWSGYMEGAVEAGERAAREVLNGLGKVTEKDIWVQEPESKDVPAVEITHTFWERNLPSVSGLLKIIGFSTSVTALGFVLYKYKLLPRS
How it was run: (§2)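 Purchased MAO-A or MAO-B activity measured as kynuramine metabolism, with fluorescence read at Ex 310/Em 380 nm. IC50 fitted, N = 2.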

U-266 [3] = experiment: Induction of endoplasmic reticulum stress in human U266 cells assessed as reduction in full length ATF6 measured after 2 to 8 hrs by Western blot analysis; format: functional, cell-based; how it was run: as §1
[4] = target: T2, Amine oxidase [flavin-containing] B (Homo sapiens, UniProt P27338); experiment: Inhibition of MAOB (unknown origin) using kynuramine as substrate; how it was run: as §2
T2 sequence (P27338 whole entry): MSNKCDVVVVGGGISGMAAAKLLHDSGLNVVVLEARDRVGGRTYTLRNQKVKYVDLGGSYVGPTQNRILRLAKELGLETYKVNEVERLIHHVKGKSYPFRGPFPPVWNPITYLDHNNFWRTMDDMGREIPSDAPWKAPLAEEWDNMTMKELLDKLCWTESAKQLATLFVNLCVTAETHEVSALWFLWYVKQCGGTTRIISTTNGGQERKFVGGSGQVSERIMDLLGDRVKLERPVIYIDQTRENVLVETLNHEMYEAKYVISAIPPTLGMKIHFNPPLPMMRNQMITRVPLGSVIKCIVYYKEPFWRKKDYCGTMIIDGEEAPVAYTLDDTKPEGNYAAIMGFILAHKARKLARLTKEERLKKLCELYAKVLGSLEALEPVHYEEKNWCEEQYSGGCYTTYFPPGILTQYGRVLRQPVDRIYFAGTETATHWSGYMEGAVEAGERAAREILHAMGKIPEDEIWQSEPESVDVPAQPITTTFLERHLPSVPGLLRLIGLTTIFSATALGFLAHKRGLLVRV

ERO1-like protein alpha [5] = target: T3, ERO1-like protein alpha (Homo sapiens, UniProt Q96HE7, C104A/C131A/C166A); experiment: (§3) Inhibition of recombinant human Ero1Lalpha C104A/C131A/C166A triple mutant (22 to 468 residues) expressed in Escherichia coli BL21(DE3)-RIL measured after 30 mins by Amplex red dye based fluorescence assay
[6] = test system: T4, ERO1-like protein alpha (Homo sapiens), Q96HE7 [C104A,C131A,C166A]; experiment: as §3
T4 sequence (whole entry): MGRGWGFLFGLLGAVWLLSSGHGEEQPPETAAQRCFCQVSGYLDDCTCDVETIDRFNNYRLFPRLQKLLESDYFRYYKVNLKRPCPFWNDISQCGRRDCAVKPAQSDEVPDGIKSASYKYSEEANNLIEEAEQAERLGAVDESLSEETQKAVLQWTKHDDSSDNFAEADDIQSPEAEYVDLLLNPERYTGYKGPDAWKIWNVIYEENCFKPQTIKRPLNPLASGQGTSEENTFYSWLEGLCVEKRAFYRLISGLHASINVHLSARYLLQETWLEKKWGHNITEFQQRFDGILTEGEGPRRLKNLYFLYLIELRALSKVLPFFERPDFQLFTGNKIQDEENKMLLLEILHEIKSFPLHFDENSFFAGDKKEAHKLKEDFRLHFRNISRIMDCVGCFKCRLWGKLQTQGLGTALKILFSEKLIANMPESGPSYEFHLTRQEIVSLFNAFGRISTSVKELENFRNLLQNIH

PBMC = experiment: Cytotoxicity against PBMC (unknown origin) assessed as cell death; format: cell-based
[7] = test system: T4, ERO1-like protein alpha (Homo sapiens), Q96HE7 [C104A,C131A,C166A]; experiment: Competitive inhibition of recombinant human Ero1Lalpha C104A/C131A/C166A triple mutant (22 to 468 residues) expressed in Escherichia coli BL21(DE3)-RIL using varying levels of human PDI as substrate by Lineweaver-burk plot analysis
[8] = Solubility of the compound at >200 uM; format: physicochemical
[9] = test system: T4, ERO1-like protein alpha (Homo sapiens), Q96HE7 [C104A,C131A,C166A]; experiment: Binding affinity to recombinant human Ero1Lalpha C104A/C131A/C166A triple mutant (22 to 468 residues) expressed in Escherichia coli BL21(DE3)-RIL assessed as melting temperature at 20 uM by SYPRO orange protein gel staining based differential scanning fluorimetry (reference value: 53.15 +/- 0.15 degreeC)
MM1.S = experiment: Cytotoxicity against human MM1S cells assessed as reduction in cell viability measured after 72 hrs by MTT assay; format: functional, cell-based
How it was run: (§4)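 MM cell lines exposed to compound for 72 h. MTT (50 μl of 2 mg/ml) added for 4 h, formazan dissolved in DMSO, absorbance read at 570 nm. IC50 calculated; mean ± SD of 3 independent experiments.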

[10] = target: Lysine-specific histone demethylase 1A (Homo sapiens, UniProt O60341); experiment: Inhibition of recombinant human LSD1 using ARTK(diMethyl)QTARKSTGGKAPRKQLAPRKQLA as substrate measured after 30 mins by ADHP/horseradish peroxidase coupled fluorescence assay
How it was run: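 LSD-1 activity measured with a commercial kit following the manufacturer's instructions. IC50 fitted, N = 2.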

ERO1-like protein alpha [11] = target: T3, ERO1-like protein alpha; experiment: Inhibition of recombinant human Ero1Lalpha C104A/C131A/C166A triple mutant (22 to 468 residues) expressed in Escherichia coli BL21(DE3)-RIL using human PDI as substrate measured after 30 mins by Amplex red dye based fluorescence assay
U-266 [12] = experiment: Induction of endoplasmic reticulum stress in human U266 cells assessed as increase in eIF2alpha phosphorylation measured after 2 to 8 hrs by Western blot analysis; format: functional, cell-based; how it was run: as §1
U-266 [13] = experiment: Induction of apoptosis in human U266 cells at 12.5 to 50 uM measured after 18 hrs by Annexin V-FITC/propidium iodide staining based flow cytometry; format: functional, cell-based
How it was run: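 U266 cells treated with compound or DMSO vehicle for 18 h, washed in ice-cold PBS, then stained with Annexin V-FITC/PI in binding buffer for 15 min at 37 °C in the dark. At least 10,000 cells analysed by flow cytometry. Mean ± SD, n = 3 independent experiments.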

U-266 [14] = experiment: Cytotoxicity against human U266 cells assessed as reduction in cell viability measured after 72 hrs by MTT assay; format: functional, cell-based; settings: U-266, 72 h; how it was run: as §4
[15] = target: Protein disulfide-isomerase (Homo sapiens) (UniProt P07237); experiment: Binding affinity to recombinant human His-tagged PDI (18 to 479 residues) expressed in Escherichia coli assessed as melting temperature at 20 uM by SYPRO orange protein gel staining based differential scanning fluorimetry (reference value: 58.86 +/- 0.12 degreeC)
Sequence of Protein disulfide-isomerase (Homo sapiens) (P07237 18-508 limits assumed): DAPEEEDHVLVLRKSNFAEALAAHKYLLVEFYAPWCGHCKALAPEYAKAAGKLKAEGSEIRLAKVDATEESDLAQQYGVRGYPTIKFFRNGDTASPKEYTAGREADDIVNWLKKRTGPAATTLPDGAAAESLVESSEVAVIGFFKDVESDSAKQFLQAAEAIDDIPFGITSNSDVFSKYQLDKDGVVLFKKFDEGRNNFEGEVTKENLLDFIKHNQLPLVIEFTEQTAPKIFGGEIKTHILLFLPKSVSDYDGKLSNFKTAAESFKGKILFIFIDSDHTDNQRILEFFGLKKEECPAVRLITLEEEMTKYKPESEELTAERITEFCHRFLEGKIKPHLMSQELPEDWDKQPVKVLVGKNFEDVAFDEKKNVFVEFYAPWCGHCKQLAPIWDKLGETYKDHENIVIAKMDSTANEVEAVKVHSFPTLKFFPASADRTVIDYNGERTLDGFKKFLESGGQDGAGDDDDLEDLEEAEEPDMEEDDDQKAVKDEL

[16] = Solubility of the compound in pH 7.4 phosphate buffered saline; format: physicochemical; settings: buffer

Row | Compound | Activity (U-266 [1]) | IC50 [2] | Activity (U-266 [3]) | IC50 [4] | IC50 (ERO1-like protein alpha [5]) | inhibition [6] | Activity (PBMC) | inhibition [7] | solubility [8] | Tm [9] | IC50 (MM1.S) | IC50 [10] | IC50 (ERO1-like protein alpha [11]) | Activity (U-266 [12]) | Activity (U-266 [13]) | IC50 (U-266 [14]) | Tm [15] | solubility [16]
1 | O=C(O)c1cc(N2N=C(C(F)(F)F)/C(=C/c3ccc(-c4ccccc4)o3)C2=O)ccc1Cl | Active | 7.91 µM | Active | 30.6 µM | 12.7 µM | Dose-dependent effect | Toxic | Active | Insoluble | 55.9 °C | 14.7 µM | 4.16 µM | 22.1 µM | Active | Active | 10.1 µM | 59.2 °C | 
2 | [N-]=[N+]=Nc1cccc(-c2ccc(/C=C3/C(=O)N(c4ccc(Cl)c(C(=O)O)c4)N=C3C(F)(F)F)o2)c1 |  |  |  |  | 12.2 µM | Dose-dependent effect |  |  | Insoluble | 59.8 °C | 18.8 µM |  |  |  |  | 14.7 µM | 57.7 °C | 
3 | [N-]=[N+]=Nc1ccc(-c2ccc(/C=C3/C(=O)N(c4ccc(Cl)c(C(=O)O)c4)N=C3C(F)(F)F)o2)cc1 |  |  |  |  |  |  |  |  |  |  | 17.3 µM |  |  |  |  | 7.03 µM |  | Insoluble
